Measured values taken from ChEMBL document CHEMBL4325869, “1,2,3,4-Tetrahydroisoquinoline/2H-chromen-2-one conjugates as nanomolar P-glycoprotein inhibitors: Molecular determinants for affinity and selectivity over multidrug resistance associated protein 1” (Eur J Med Chem, 2019).

Assays:
[1] = target: T1, ATP-dependent translocase ABCB1 (Homo sapiens, UniProt P08183); assay: Inhibition of MDR1 (unknown origin) expressed in MDCK cells assessed as reduction in calcein-AM efflux preincubated for 30 mins followed by calcein-AM addition measured after 30 mins by spectrofluorimetric method; type: cell-based
T1 sequence (P08183 whole entry): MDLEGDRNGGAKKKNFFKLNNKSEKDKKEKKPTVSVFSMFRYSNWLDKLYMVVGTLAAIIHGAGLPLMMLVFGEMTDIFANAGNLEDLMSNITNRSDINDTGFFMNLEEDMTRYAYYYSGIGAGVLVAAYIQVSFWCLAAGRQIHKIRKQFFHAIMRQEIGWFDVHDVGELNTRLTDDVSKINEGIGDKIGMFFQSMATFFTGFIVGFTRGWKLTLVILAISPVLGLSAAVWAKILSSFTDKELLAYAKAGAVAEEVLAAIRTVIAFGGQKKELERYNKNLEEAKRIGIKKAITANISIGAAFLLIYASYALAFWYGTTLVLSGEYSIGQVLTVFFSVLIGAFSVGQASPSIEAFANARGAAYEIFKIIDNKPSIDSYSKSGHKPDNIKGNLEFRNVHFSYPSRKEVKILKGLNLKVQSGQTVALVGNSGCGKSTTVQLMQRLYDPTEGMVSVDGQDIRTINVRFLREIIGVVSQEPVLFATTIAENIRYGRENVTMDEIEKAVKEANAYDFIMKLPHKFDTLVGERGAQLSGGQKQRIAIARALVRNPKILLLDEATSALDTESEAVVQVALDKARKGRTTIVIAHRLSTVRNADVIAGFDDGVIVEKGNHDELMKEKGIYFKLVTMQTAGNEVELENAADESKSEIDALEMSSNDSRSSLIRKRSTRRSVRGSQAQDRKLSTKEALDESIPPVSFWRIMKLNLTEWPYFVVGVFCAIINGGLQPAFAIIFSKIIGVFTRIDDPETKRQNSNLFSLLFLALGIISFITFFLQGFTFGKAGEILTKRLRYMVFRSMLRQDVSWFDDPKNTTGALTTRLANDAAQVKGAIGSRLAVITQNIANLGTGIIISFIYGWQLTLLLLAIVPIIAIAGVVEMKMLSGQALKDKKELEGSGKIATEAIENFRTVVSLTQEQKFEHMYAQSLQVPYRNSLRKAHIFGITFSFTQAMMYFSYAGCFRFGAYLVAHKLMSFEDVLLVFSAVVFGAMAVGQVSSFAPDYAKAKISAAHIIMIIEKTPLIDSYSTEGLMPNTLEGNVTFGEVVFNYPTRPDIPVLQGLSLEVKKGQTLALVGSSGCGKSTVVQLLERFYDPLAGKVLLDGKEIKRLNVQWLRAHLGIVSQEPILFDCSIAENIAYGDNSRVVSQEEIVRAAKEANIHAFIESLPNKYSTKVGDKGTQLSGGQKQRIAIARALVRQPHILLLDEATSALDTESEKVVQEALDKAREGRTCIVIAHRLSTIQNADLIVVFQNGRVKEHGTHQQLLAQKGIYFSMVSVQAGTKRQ

[2] = target: T1, ATP-dependent translocase ABCB1; assay: Inhibition of MDR1 (unknown origin) expressed in MDCK cells assessed as potentiation of doxorubicin-induced cytotoxicity preincubated for 24 hrs followed by doxorubicin addition measured after 72 hrs by MTT assay; type: cell-based
How it was run: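 MDCK-MDR1 cells were seeded at 10,000/well, and compound was added at 0.1, 1 and 10 µM on day 2. On day 3 the medium was replaced with compound plus 10 µM doxorubicin. The 72 h run ended with MTT (0.5 mg/mL, 3 h, 37 °C) and DMSO solubilization, read at 570/630 nm. Growth is % of drug-free control, compared against doxorubicin alone by one-way ANOVA with Bonferroni post-hoc.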

MDCK = assay: Cytotoxicity against MDCK cells expressing MDR1 assessed as reduction in cell viability at 10 uM after 72 hrs by MTT assay; type: ADME, cell-based, Canis lupus familiaris; settings: dog
How it was run: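 MDCK-MDR1 cells (DMEM high glucose, 10% FBS, 37 °C, 5% CO2) were seeded at 10,000/well. Compound was added at 0.1, 1 and 10 µM the next day. On day 3 the medium was replaced with compound alone, and the 72 h run ended with MTT (0.5 mg/mL, 3 h, 37 °C). Formazan was dissolved in DMSO and read at 570/630 nm. Viability is % of untreated control with solvent controls, from 2-3 independent experiments in triplicate.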

IC50 [1] [nM] | SMILES | inhibition (INH) [2] | Activity (MDCK)
1200 | COc1cc2c(cc1OC)CN(CC/C=C1\CCCc3c(OC)cccc31)CC2 | – | –
15000 | Cc1c(C)c2ccc(OCCN3CCc4ccccc4C3)cc2oc1=O | – | –
380 | COc1cc2c(cc1OC)CN(CCOc1ccc3c(C)c(C)c(=O)oc3c1)CC2 | – | –
190 | COc1cc2c(cc1OC)CN(Cc1ccc(COc3ccc4c(C)c(C)c(=O)oc4c3)cc1)CC2 | – | –
410 | COc1cc2c(cc1OC)CN(CCCCOc1ccc3cc(-c4ccccc4)c(=O)oc3c1)CC2 | – | –
330 | COc1cc2c(cc1OC)CN(CCCCCOc1ccc3c(c1)oc(=O)c1ccccc13)CC2 | – | –
190 | COc1cc2c(cc1OC)CN(CCc1ccc(COc3ccc4c(C)c(C)c(=O)oc4c3)cc1)CC2 | Dose-dependent effect | Non-Toxic
220 | COc1cc2c(cc1OC)CN(CCCCCCOc1ccc3c(C)c(C)c(=O)oc3c1)CC2 | – | –
460 | COc1cc2c(cc1OC)CN(CCCCCOc1ccc3c(C)c(Cl)c(=O)oc3c1)CC2 | – | –
160 | COc1cc2c(cc1OC)CN(Cc1cccc(COc3ccc4c(C)c(C)c(=O)oc4c3)c1)CC2 | – | –
280 | COc1cc2c(cc1OC)CN(CCCCCOc1ccc3c(C)c(Br)c(=O)oc3c1)CC2 | Dose-dependent effect | Non-Toxic
910 | Cc1c(C)c2ccc(OCCCCN3CCc4ccccc4C3)cc2oc1=O | – | –
150 | COc1cc2c(cc1OC)CN(CCCCOc1ccc3c(C)c(C)c(=O)oc3c1)CC2 | – | –
550 | Cc1c(C)c2ccc(OCCCCCN3CCc4ccccc4C3)cc2oc1=O | Dose-dependent effect | Non-Toxic
160 | COc1cc2c(cc1OC)CN(Cc1ccccc1COc1ccc3c(C)c(C)c(=O)oc3c1)CC2 | – | –
770 | COc1cc2c(cc1OC)CN(Cc1cccc(COc3ccc4ccc(=O)oc4c3)c1)CC2 | – | –
1000 | COc1cc2c(cc1OC)CN(C/C=C/COc1ccc3c(C)c(C)c(=O)oc3c1)CC2 | – | –
560 | COc1cc2c(cc1OC)CN(CCCCOc1ccc3c(C)c(Cl)c(=O)oc3c1)CC2 | – | –
390 | COc1cc2c(cc1OC)CN(CCCCCOc1ccc3cc(-c4ccccc4)c(=O)oc3c1)CC2 | Dose-dependent effect | Non-Toxic
190 | COc1cc2c(cc1OC)CN(CCCOc1ccc3c(C)c(C)c(=O)oc3c1)CC2 | – | –
220 | COc1cc2c(cc1OC)CN(CCCCCOc1ccc3c(C)c(-c4ccccc4)c(=O)oc3c1)CC2 | Dose-dependent effect | Non-Toxic
2700 | Cc1c(C)c2ccc(OCCCN3CCc4ccccc4C3)cc2oc1=O | – | –
70 | COc1cc2c(cc1OC)CN(CCCCCOc1ccc3c(C)c(C)c(=O)oc3c1)CC2 | Dose-dependent effect | Non-Toxic
